Laboratory results: PMC11529722 (Science Advances, 2024)
Blank lines part the entries; values can stand above or below the sequence they belong to.

Columns and labels:
[1] = test system: pepsin; experiment: pepsin in hydrochloric acid solution; details: 37°C, up to 150 min
[2] = test system: chymotrypsin; experiment: chymotrypsin; details: set for optimal enzyme activity, up to 1 hour
[3] = test system: pronase; experiment: pronase; details: set for optimal enzyme activity, up to 1 hour
[4] = test system: elastase; experiment: elastase; details: set for optimal enzyme activity, up to 1 hour
[5] = biological target: VCP protein (Homo sapiens, UniProt P55072); experiment: BLI; format: binding; details: immobilized VCP
Sequence of VCP protein (P55072 whole entry, species assumed): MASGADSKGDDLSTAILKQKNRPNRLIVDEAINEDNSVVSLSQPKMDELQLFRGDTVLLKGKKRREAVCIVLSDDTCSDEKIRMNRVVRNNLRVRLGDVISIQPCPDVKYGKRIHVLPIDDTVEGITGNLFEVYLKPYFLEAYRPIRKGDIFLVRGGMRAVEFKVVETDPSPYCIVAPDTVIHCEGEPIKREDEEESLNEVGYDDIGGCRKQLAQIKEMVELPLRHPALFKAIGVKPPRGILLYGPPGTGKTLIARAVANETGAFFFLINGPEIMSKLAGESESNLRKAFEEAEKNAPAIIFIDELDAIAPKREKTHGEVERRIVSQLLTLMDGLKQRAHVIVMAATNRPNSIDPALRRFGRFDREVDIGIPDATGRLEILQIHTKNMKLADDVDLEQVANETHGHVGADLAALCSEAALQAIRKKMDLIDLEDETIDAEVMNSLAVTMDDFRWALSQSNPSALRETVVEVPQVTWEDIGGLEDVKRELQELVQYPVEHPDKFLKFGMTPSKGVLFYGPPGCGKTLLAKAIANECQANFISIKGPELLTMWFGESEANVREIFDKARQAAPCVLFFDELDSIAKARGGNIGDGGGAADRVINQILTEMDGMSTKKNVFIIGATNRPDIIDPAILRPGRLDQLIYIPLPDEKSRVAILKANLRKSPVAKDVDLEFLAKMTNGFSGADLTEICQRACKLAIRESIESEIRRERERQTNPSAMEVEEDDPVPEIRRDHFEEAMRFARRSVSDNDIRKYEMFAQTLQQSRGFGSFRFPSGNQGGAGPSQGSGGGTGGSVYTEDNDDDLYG
Summary of the method: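 Anti-His biosensor hydrated, then His-tagged VCP (50 µg/ml in sodium acetate buffer, pH 6.5) immobilized. Test compound (peptide or polymer) dissolved in tris buffer (pH 8.4) and run over a range of concentrations as analyte. KD, on-rate (ka) and off-rate (kd) were measured for each analyte by biolayer interferometry (BLItz).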

[6] = test system: R6/2 mice; experiment: VCP level in striatal mitochondrial fractions of R6/2 mice; format: in vivo, mouse; details: 13-week-old R6/2 mice, WB, ATPB loading control
Summary of the method: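 Striatum of 13-week-old pump-dosed mice homogenised in 250 mM sucrose, 20 mM Hepes pH 7.5, 10 mM KCl, 1.5 mM MgCl₂, EDTA/EGTA. Passed 20× through a 25-gauge needle, iced 30 min. Spun 800g 10 min, then supernatant 10,000g 20 min at 4°C; pellet washed and re-spun. Mitochondria lysed in 1% Triton X-100; VCP Western blot, ATPB loading control.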

[7] = test system: pronase, chymotrypsin, elastase; experiment: Enzyme degradation resistance by SDS-PAGE; format: in vitro ADME; details: treated separately with pronase, chymotrypsin and elastase for 1 hour, Coomassie Blue
[8] = test system: red blood cells; experiment: Hemocompatibility: hemolysis; details: human red blood cells in PBS, 37°C, 1 hour, absorbance 405 nm, n = 4
Summary of the method: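 Na citrate-anticoagulated whole human blood spun 500g 5 min. Plasma replaced with 150 mM NaCl; wash repeated twice more; RBCs resuspended in PBS. Compound added 1:20 (v/v) to RBC suspension, 37°C 1 h, n = 4. Spun 500g 5 min; supernatant transferred for reading. 20% Triton X-100 positive control; PBS vehicle.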

[9] = test system: C57BL/6J mice; experiment: Toxicity in C57BL/6J mice: histopathology scoring; format: in vivo, mouse; details: C57BL/6J WT mice, 3 mg/kg with respect to peptide, Alzet osmotic pump, 8 weeks, blinded pathologist
Summary of the method: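 Male C57BL/6J mice, three groups of n = 3–4. Saline, peptide or polymer (3 mg/kg with respect to peptide) given by subcutaneous osmotic pump for 8 weeks.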

[10] = test system: R6/2 mice; experiment: Neuropathology in striatum of R6/2 mice; format: in vivo, mouse; details: 13-week-old R6/2 mice
[11] = test system: C3a in human serum; experiment: C3a complement activation ELISA; details: human serum 4 hours; P1 at 9.9 and 33 μM (3 and 10 mg/kg); n = 4
Summary of the method: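 Test compound incubated in human serum at 1:250 and 1:500 (compound:serum) for 4 h, then diluted. C3a ELISA: 2 h in C3a antibody-coated wells with shaking, 3 washes, biotin primary antibody 1 h, washes, streptavidin 1 h, substrate 30 min, absorbance 450 nm. Cobra venom factor positive control; DPBS vehicle.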

[12] = test system: C57BL/6J mice; experiment: Toxicity in C57BL/6J mice: complete blood count; format: in vivo, mouse; details: C57BL/6J WT mice, 3 mg/kg with respect to peptide, Alzet osmotic pump, 8 weeks
Summary of the method: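 Healthy male C57BL/6J mice in three groups (n = 3 to 4 per group) received test compound at 3 mg/kg with respect to peptide, or saline as negative control, via subcutaneously implanted osmotic pump for 8 weeks.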

[13] = biological target: pepsin (Sus scrofa, UniProt P00791); experiment: Enzymatic degradation assay with pepsin by HPLC; format: in vitro ADME; details: pepsin 0.1 μM, pH 2, peptide 200 μM, 37°C, up to 150 min, analytical HPLC
Sequence of pepsin (Sus scrofa, UniProt P00791) (P00791 60-385): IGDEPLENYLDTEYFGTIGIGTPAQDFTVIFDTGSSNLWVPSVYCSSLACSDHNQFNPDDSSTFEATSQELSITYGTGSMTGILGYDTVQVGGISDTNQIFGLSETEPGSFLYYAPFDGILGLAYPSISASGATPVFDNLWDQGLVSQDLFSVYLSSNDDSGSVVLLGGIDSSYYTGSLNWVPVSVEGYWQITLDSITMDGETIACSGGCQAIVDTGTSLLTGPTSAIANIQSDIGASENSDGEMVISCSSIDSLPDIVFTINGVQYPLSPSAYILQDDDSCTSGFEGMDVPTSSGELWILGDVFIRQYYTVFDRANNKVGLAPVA

[14] = test system: R6/2 mice; experiment: In vivo efficacy in HD R6/2 mice: body weight, survival, behavior; set-up: species or system mouse
Summary of the method: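 Male hemizygous R6/2 mice (HD exon 1, 100–150 CAG) and WT littermates. Saline, peptide (3 mg kg⁻¹ day⁻¹) or polymer (1.69 mg kg⁻¹ day⁻¹) given by subcutaneous 28-day osmotic pump from 6 weeks; pump replaced after 4 weeks. Weekly tail suspension 20 s, weeks 7–13, clasping scored 0–3. Body weight and survival recorded throughout. 13–32 mice/group for behaviour.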

[15] = test system: HdhQ111 cells; experiment: Mitochondrial fragmentation assay; format: cell-based, mouse; details: 3 μM three times for 3 days, anti-Tom20, at least 95 cells per group, n = 3
Summary of the method: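 HdhQ111 cells dosed at 3 μM three times over 3 days. Fixed in 4% PFA 20 min, permeabilised with 0.1% Triton X-100, blocked with 2% goat serum. Anti-Tom20 (1:4000) overnight at 4°C, Alexa 488 secondary 2 h RT, Hoechst nuclei stain. Confocal imaging; % cells with fragmented mitochondria, ≥95 cells/group, ≥3 independent replicates.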

not cleaved [1]: no cleavage observed for up to 150 min
not cleaved [2]: maintained molecular weight after 1 hour
not cleaved [3]: maintained molecular weight after 1 hour
not cleaved [4]: maintained molecular weight after 1 hour
Sequence: HVLVMSATRR

Sequence: HVLVMSATRR [P1]
fold decrease in dissociation constant compared to the HV3-TAT peptide [5]: 150 fold
koff ([5]; dissociation rate constant): 2.5e-05 s⁻¹
VCP level on striatal mitochondria [6]: blocks aberrant VCP mitochondrial translocation
molecular weight after enzyme treatment (gel electrophoresis) [7]: maintained molecular weight
hemolytic activity compared to vehicle control [8]: nonsignificant
organ pathology vs saline control group [9]: no significant differences in pathology
striatal BDNF level compared to the HV3-TAT treatment group ([10]; Western blot): significantly higher level of BDNF
mtHtt aggregates in striatum vs saline-treated R6/2 mice ([10]; anti-Htt EM48 staining, n = 6): reduced number of mtHtt aggregates
DARPP-32 immunohistochemical staining in striatum ([10]; n = 6): Enhanced levels of DARPP-32
C3a complement activation compared to vehicle [11]: did not show a statistically significant difference in activity
complete blood count and blood chemistry profile vs saline [12]: no significant deviation of any markers
cleavage by pepsin [13]: no cleavage observed
effects of treatment on WT mice ([14]; WT littermates, P1 1.69 mg kg^−1 day^−1, 6 to 13 weeks of age): no significant effects on motor activity, body weight, or neuropathology
body weight vs R6/2 saline control ([14]; male R6/2 mice, 3 mg kg^−1 day^−1 per peptide (P1 1.69 mg kg^−1 day^−1), Alzet pump, 6 to 13 weeks of age): significantly inhibiting weight loss
survival vs R6/2 saline control ([14]; male R6/2 mice, 3 mg kg^−1 day^−1 per peptide, Alzet pump, 6 to 13 weeks of age): extended survival
clasping times compared to HV3-TAT-treated mice ([14]; male R6/2 mice, tail suspension test): shorter clasping times
hindlimb clasping behavior ([14]; male R6/2 mice, tail suspension test weekly, 3 mg kg^−1 day^−1 per peptide, Alzet pump): attenuated the clasping behavior
mitochondrial fragmentation vs vehicle [15]: marked reduction in the number of fragmented mitochondria
